Source: ChEMBL document CHEMBL4364242, “Novel cationic bis(acylhydrazones) as modulators of Epstein-Barr virus immune evasion acting through disruption of interaction between nucleolin and G-quadruplexes of EBNA1 mRNA” (Eur J Med Chem, 2019)
Active and inactive are the calls of the source. The rule behind the calls is not given here.

Columns and labels:
[1] = tested on: NCI-H1299; assay: Effect on OVA expression in human H1299 cells at 10 uM incubated for 40 hrs by western blot analysis; type: functional; set-up: unit not given here
Procedure, shortened: (§1)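 OVA or 235GAr-OVA constructs transiently transfected into H1299 cells, followed by 40 h exposure to 10 μM compound or DMSO. Whole-cell lysates immunoblotted with rabbit anti-OVA; signal normalized to GAPDH. Experiments repeated at least three times.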

[2] = tested on: human gammaherpesvirus 4; assay: Binding affinity to EBNA1 G4-quadruplex in human H1299 cells assessed as EB virus EBNA1 expression at 10 uM incubated for 40 hrs by western blot analysis; type: cell-based
Procedure, shortened: (§2)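 H1299 cells in RPMI-1640 with 10% FBS at 37 °C, 5% CO2, transiently transfected with EBNA1 or EBNA1ΔGAr constructs, then treated with 10 μM compound (DMSO vehicle) for 40 h. Lysates taken 48 h post-transfection and western blotted with anti-EBNA1 (OT1X). Levels normalized to GAPDH; at least three repeats.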

[3] = tested on: human gammaherpesvirus 4; assay: Binding affinity to EBNA1 G4-quadruplex in human H1299 cells assessed as EB virus EBNA1 deleted GAr expression at 10 uM incubated for 40 hrs by western blot analysis; type: cell-based; procedure, shortened: as §2
[4] = Displacement of TO from EB virus g4-EBNA1 mRNA measured after 5 mins by FID assay; set-up: species or system human gammaherpesvirus 4
Procedure, shortened: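 g4-EBNA1 RNA annealed 95 °C 5 min in K100 buffer (10 mM KAsO2Me2, 100 mM KCl, 1 mM EDTA, 1% DMSO), then mixed with TO; final 0.25 μM RNA and 0.5 μM TO, ligand 0–2.5 μM. Fluorescence read after 5 min shaking (485/520 nm), in duplicate. Displacement = 100×(1−F/F0); DC50 interpolated from the curve.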

[5] = tested on: human gammaherpesvirus 4; assay: Binding affinity to EB virus F-g4-EBNA1 mRNA assessed as increase in melting temperature at 1 uM by fluorescence method
[6] = tested on: NCI-H1299; assay: Effect on 235Gar-OVA expression in human H1299 cells at 10 uM incubated for 40 hrs by western blot analysis; type: functional; set-up: unit not given here; procedure, shortened: as §1
[7] = Binding affinity to […] (unknown origin) assessed as increase in melting temperature at 1 uM by fluorescence method
Procedure, shortened: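 Labeled F-myc22-T DNA (5'-FAM/3'-TAMRA) melted with 1 μM ligand in K-1 buffer (10 mM LiAsO2Me2, 1 mM KCl, 99 mM LiCl, pH 7.3). Ramp 0.5 °C/min from 25 to 95 °C. Tm taken from first-derivative maxima and ΔTm calculated versus ligand-free control.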

[8] = species on record: Homo sapiens; assay: Binding affinity to […] assessed as increase in melting temperature at 1 uM by fluorescence method
Procedure, shortened: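 F-25TAG-T telomeric DNA (5'-FAM/3'-TAMRA) melted with 1 μM ligand in K-100 buffer (10 mM LiAsO2Me2, 100 mM KCl, pH 7.3). Heating 25–95 °C at 0.5 °C/min. ΔTm derived from first-derivative Tm maxima relative to the no-ligand run.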

[9] = tested on: NCI-H1299; assay: Cytotoxicity against OVA-over expressing human H1299 cells at 10 uM incubated for 40 hrs; type: cell-based; conditions: nci-h1299, 40 h
[10] = tested on: NCI-H1299; assay: Cytotoxicity against 235Gar-OVA-over expressing human H1299 cells at 10 uM incubated for 40 hrs; type: cell-based; conditions: nci-h1299, 40 h
[11] = Inhibition of recombinant NCL (unknown origin)/EB virusG4-EBNA1 mRNA interaction at 10 uM by RNA pull-down assay
Procedure, shortened: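 Biotin-TEG RNA (g4-EBNA1 or non-G4 GM) folded in 10 mM Tris pH 7.5, 100 mM KCl, 0.1 mM EDTA (95 °C 5 min, cooled 2 °C/min), then bound to blocked streptavidin beads. 200 ng recombinant NCL added for 90 min at room temperature with 10 μM compound or DMSO. Beads washed up to 800 mM KCl; eluates western-blotted for NCL.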

Row | SMILES | Activity [1] | Activity [2] | Activity [3] | IC50 [4] | ΔTm [5] | Activity [6] | ΔTm [7] | ΔTm [8] | Activity [5] | Activity [9] | Activity [10] | fold change (FC) [11]
1 | C[n+]1ccc(/C=N/NC(=O)c2ccc3ccc(C(=O)N/N=C/c4cc[n+](C)cc4)nc3n2)cc1.[I-].[I-] | 99 | inactive | inactive | 930 nM | < 10 °C | 112 |  |  |  |  |  | 
2 | C[n+]1ccc(/C=N/NC(=O)c2ccc3ccc4ccc(C(=O)N/N=C/c5cc[n+](C)cc5)nc4c3n2)cc1.[I-].[I-] | 76 | Active | Active | 320 nM | 10 to 20 °C | 78 | 15 to 30 °C | 15 to 30 °C |  |  |  | 
3 | CC[n+]1cccc2cc(/C=N/NC(=O)c3cccc(C(=O)N/N=C/c4ccc5c(ccc[n+]5CC)c4)n3)ccc21.[I-].[I-] | 98 | inactive | inactive | 740 nM |  | 86 | 15 to 30 °C | 15 to 30 °C | Active |  |  | 
4 | C[n+]1ccc(/C=N/NC(=O)c2ccc3ccc(C(=O)N/N=C/c4cc[n+](C)c5ccccc45)nc3n2)c2ccccc21.[I-].[I-] | 100 | inactive | inactive | 610 nM |  | 95 | 15 to 30 °C | 15 to 30 °C | Active |  |  | 
5 | C[n+]1ccc(C=NNC(=O)c2ccc3ccc4ccc(C(=O)NN=Cc5cc[n+](C)cc5)nc4c3n2)cc1.[I-].[I-] |  |  |  |  |  |  |  |  |  | Toxic | Toxic | 
6 | C[n+]1ccc(/C=N/NC(=O)c2cccc(C(=O)N/N=C/c3cc[n+](C)cc3)n2)cc1.[I-].[I-] | 93 | inactive | inactive | 2320 nM | < 10 °C | 106 |  |  |  |  |  | 
7 | CC[n+]1cccc2cc(/C=N/NC(=O)c3cc(C(=O)N/N=C/c4ccc5c(ccc[n+]5CC)c4)ncn3)ccc21.[I-].[I-] | 47 | Active | Active | > 2500 nM |  | 48 |  |  |  | Toxic | Toxic | 
8 | CC[n+]1cccc2cc(/C=N/NC(=O)c3ccc4ccc5ccc(C(=O)N/N=C/c6ccc7c(ccc[n+]7CC)c6)nc5c4n3)ccc21.[I-].[I-] | 96 | inactive | inactive | 590 nM | 20 to 30 °C | 80 | 15 to 30 °C | 15 to 30 °C |  |  |  | 
9 | C[n+]1cc(NC(=O)c2ccc3ccc4ccc(C(=O)Nc5cc6ccccc6[n+](C)c5)nc4c3n2)cc2ccccc21 |  |  |  | 310 nM | 30 °C |  | > 35 °C | > 35 °C |  |  |  | 2
10 | O=C(N/N=C/c1ccc2c(ccc[n+]2Cc2ccccc2)c1)c1ccc2ccc3ccc(C(=O)N/N=C/c4ccc5c(ccc[n+]5Cc5ccccc5)c4)nc3c2n1.[Br-].[Br-] | 94 | inactive | inactive | 650 nM | 20 to 30 °C | 111 | 15 to 30 °C | 15 to 30 °C |  |  |  | 
11 | O=C(N/N=C/c1cc[n+](Cc2ccccc2)c2ccccc12)c1ccc2ccc(C(=O)N/N=C/c3cc[n+](Cc4ccccc4)c4ccccc34)nc2n1.[Br-].[Br-] | 93 | inactive | inactive | 710 nM |  | 106 | 15 to 30 °C | 15 to 30 °C | Active |  |  | 
12 | O=C(N/N=C/c1ccc2c(ccc[n+]2Cc2ccccc2)c1)c1ccc2ccc(C(=O)N/N=C/c3ccc4c(ccc[n+]4Cc4ccccc4)c3)nc2n1.[Br-].[Br-] | 108 | inactive | inactive | 1090 nM |  | 104 | 15 to 30 °C | 15 to 30 °C | Active |  |  | 
13 | O=C(N/N=C/c1cc[n+](Cc2ccccc2)c2ccccc12)c1cccc(C(=O)N/N=C/c2cc[n+](Cc3ccccc3)c3ccccc23)n1.[Br-].[Br-] | 149 | Active | Active | 390 nM |  | 134 | 15 to 30 °C | 15 to 30 °C | Active |  |  | 
14 | CC[n+]1cccc2cc(/C=N/NC(=O)c3ccc4ccc(C(=O)N/N=C/c5ccc6c(ccc[n+]6CC)c5)nc4n3)ccc21.[I-].[I-] | 111 | inactive | inactive | 800 nM |  | 82 | 15 to 30 °C | 15 to 30 °C | Active |  |  | 
15 | O=C(N/N=C/c1ccc2c(ccc[n+]2Cc2ccccc2)c1)c1cc(C(=O)N/N=C/c2ccc3c(ccc[n+]3Cc3ccccc3)c2)ncn1.[Br-].[Br-] | 137 | Active | Active | > 2500 nM |  | 139 |  |  |  |  |  | 
16 | C[n+]1ccc(/C=N/NC(=O)c2cc(C(=O)N/N=C/c3cc[n+](C)cc3)ncn2)cc1.[I-].[I-] | 92 | inactive | inactive | > 2500 nM |  | 80 |  |  |  |  |  | 
17 | O=C(N/N=C/c1ccc2c(ccc[n+]2Cc2ccccc2)c1)c1cccc(C(=O)N/N=C/c2ccc3c(ccc[n+]3Cc3ccccc3)c2)n1.[Br-].[Br-] | 70 | Active | Active | 720 nM |  | 58 | 15 to 30 °C | 15 to 30 °C | Active | Toxic | Toxic | 
18 | O=C(N/N=C/c1cc[n+](Cc2ccccc2)c2ccccc12)c1ccc2ccc3ccc(C(=O)N/N=C/c4cc[n+](Cc5ccccc5)c5ccccc45)nc3c2n1.[Br-].[Br-] | 114 | inactive | inactive | 340 nM | 20 to 30 °C | 96 | 15 to 30 °C | 15 to 30 °C |  |  |  | 
19 | O=C(N/N=C/c1cc[n+](Cc2ccccc2)c2ccccc12)c1cc(C(=O)N/N=C/c2cc[n+](Cc3ccccc3)c3ccccc23)ncn1.[Br-].[Br-] | 106 | inactive | inactive | 1240 nM |  | 108 |  |  |  |  |  | 
20 | C[n+]1ccc(/C=N/NC(=O)c2cc(C(=O)N/N=C/c3cc[n+](C)c4ccccc34)ncn2)c2ccccc21.[I-].[I-] | 103 | inactive | inactive | 740 nM |  | 89 |  |  |  |  |  | 
